The values that follow come from paper PMC2630402 (Journal of medicinal chemistry, 2008).

Read-outs that look alike come from different tables or passages of the source.

Series [1] relates to αvβ6-positive (DX3puroβ6) tumor. The experiment in a line: Biodistribution in mice bearing paired αvβ6-positive. It counts as in vivo, male athymic nude mice. The settings on record: for uptake in the αvβ6-positive tumor: DX3puroβ6 xenograft, 1 hour after injection; for uptake in the αvβ6-positive tumor / level of activity in the urine: n = 3/tracer; for level of activity in the urine: male athymic nude mice. A digest of the protocol: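 Test compounds were 18F-labeled αvβ6-targeting peptides carrying different prosthetic groups. Radioactivity in healthy tissues and in both tumors was measured 1 h after injection and expressed as % ID/g, the percent of injected radioactive dose per gram of tissue. There were 3 mice per tracer.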

Series [2] shares this test system. The following applies: DX3puroβ6 xenograft, 1 hour after injection, n = 3/tracer; data for 1 taken from ref 8; cited from earlier work.

[^18F]FPA-A20FDMV2 [compound 2]: in series [1], the “uptake in the αvβ6-positive tumor” value worked out at 1.18 ± 0.28 % ID/g. Moreover, in series [1] (biodistribution, 1 h p.i.), the “level of activity in the urine” value is listed as 311 ± 133 % ID/g.
Regarding [^18F]FC5-A20FDMV2 [compound 3], the “uptake in the αvβ6-positive tumor” value in series [1] turned out to be 1.01±0.09 % ID/g. In series [1] (biodistribution, 1 h p.i., compared with 1 and 2), the “levels of radioactivity in the kidneys and the liver” value is recorded as “moderately increased”. Besides, the “level of activity in the urine” value in series [1] (biodistribution, 1 h p.i.) is listed as 501 ± 332 % ID/g.
Consider [^18F]FBA-A20FDMV2 [compound 1], for which, in series [2], the “uptake in the αvβ6-positive tumor” value is reported as 0.66 ± 0.09 % ID/g.
